Screening results deposited in PubChem BioAssay by several laboratories.
The entries come from a sample that favours hits as a whole.
Redox H2O2 prof = compounds producing H2O2 with reducing agent – biochemical, NIH compound library profiling, artefact control for MLSCN library redox annotation, primary screen; DTT-dependent redox cycling H2O2, phenol red/HRP absorbance; 100% = 100 µM peroxide control, 0% = buffer; activation, % at 10 µM; actives 0.03% (n = 200,000);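 active means activation of at least 50% relative to the plate's high and low controls in the primary single-dose screen; inactive means activation below 50%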;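 further: compound incubated with DTT at 0.8 mM final as the reducing agent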
Hep lipid drop = modulators of hepatic lipid droplet formation | AML12 mouse hepatocytes, oleate lipid droplets, BODIPY imaging | inhibition, % at 6.5 µM | actives 0.4% (n = 240,000);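 active means lipid droplet intensity inhibited by at least 50%, with more than 500 cells counted; inconclusive means wells with under 300 cells, treated as cytotoxic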
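Material: mouse AML12 hepatocyte cell line, fixed after treatment; Timing: compound with oleate, overnight; Technique: high-content imaging of BODIPY-stained droplets and DAPI nuclei; Probe or stimulus: oleate, 100 µM final; Dosing: compound at 6.5 µM only.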
Lmaj promast = inhibitors of Leishmania major promastigote growth; actives 9% (n = 200,000); Leishmania major promastigotes, resazurin fluorescence viability; AID 1063; inhibition, % at 10 µM; in the data active means inhibition above about 50%;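 further: promastigotes grown with compound for 44 hours at 28 °C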
T cruzi repl = T. cruzi replication inhibition; T. cruzi beta-gal in NIH3T3, luminescence, 90 h; inhibition, % (no concentration beside the values); actives 1.4% (n = 300,000); AID 1885;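 active means mean inhibition across valid replicates above about 55%, limit read from the data; inconclusive means mean below that limit but half or more replicates reach it; inactive means mean below it, under half of replicates reach it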;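 further: signal also drops with host cell toxicity which is not excluded here; 0% = plate median of DMSO wells and 100% = zero luminescence signal; higher percent means less beta-gal luminescence so fewer parasites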
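System: mouse NIH/3T3 fibroblasts infected with β-gal-expressing T. cruzi Tulahuen C4 / Input: NIH/3T3 cells, 5,000 per well / Buffer or medium: Low-serum DMEM with 2% FBS / Probe or stimulus: 5000 reporter trypomastigotes per well / Schedule: ≥90 h infection period, 3 h prior cell attachment / Measured by: GalScreen luminescence, 60 min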
MPTP block = permeability transition pore inhibition | isolated mouse mitochondria, Ca2+ swelling absorbance, 30 min | inhibition, % at 10 µM | actives 1.4% (n = 360,000) | AID 602449;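 active means inhibition of 50% or more, scaled per plate between neutral and stimulator controls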;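 further: 0% = DMSO wells given calcium and 100% = 1 mM EGTA wells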
* hit, by the source's call; ? = inconclusive; / = no result shown.

SMILES	Redox H2O2 prof	Hep lipid drop	Lmaj promast	T cruzi repl	MPTP block
COc1cc(/C=N/NC(=O)COc2ccccc2[N+](=O)[O-])ccc1OC(=O)c1ccco1	0	-15	57*	-4	-2
Cc1ccc(O)c(-c2cc(-c3ccccc3[N+](=O)[O-])[nH]n2)c1	0	-19	57*	-5	5
O=C(NCc1ccc(F)c(F)c1)c1ccc(-c2ccc(F)c(F)c2)c2ccoc12	/	/	/	/	0
O=C(COC(=O)c1ccc[n+]([O-])c1)Nc1c(Br)cc([N+](=O)[O-])cc1Br	0	5	61*	26	/
CCC(CC)c1nnc(NC(=O)c2cccc(S(=O)(=O)N3CCc4ccccc43)c2)s1	-1	/	-1	2	7
CCN(CC)C(=O)c1csc(Nc2ccc(C)cc2)n1	2	/	-1	11	-1
c1ccc(-c2nc3c(ccc4ccccc43)[nH]2)nc1	0	-8	100*	-6	-4
C[C@]12CCC(=O)C[C@@H]1CC[C@@H]1[C@@H]2CC[C@]2(C)[C@@H](C(=O)COC(=O)CCC(=O)O)CC[C@@H]12	/	-8	/	-15	0
Clc1ccc(Cn2nnc(-c3ccccc3)n2)cc1	0	2	-3	6	4
c1ccc2c(c1)Nc1cc3ccccc3cc1S2	/	-8	/	11	3
FC(F)(F)c1cccc(NC(=S)NCC(c2cccnc2)N2CCOCC2)c1 (configuration not stated)	0	-16	61*	45	1
CCCc1nc2nc(C)c(NS(=O)(=O)c3ccc(Cl)cc3)c(=O)n2[nH]1	/	-1	/	-8	-1
CCNC(=O)C12CCC(C)(C(=O)O1)C2(C)C (configuration not stated)	0	17	-12	-14	0
CCOc1ccc(N(CC(=O)Nc2nccs2)S(=O)(=O)c2c(C)[nH]c(=O)[nH]c2=O)cc1	-2	14	-9	0	-1
CCC1=Nc2cc(C(=O)NCc3ccco3)ccc2Sc2ccc(C)cc21	0	?	67*	16	0
O=C(Cn1cc([N+](=O)[O-])nc1[N+](=O)[O-])N1CCN(c2ccccc2)CC1	-1	0	100*	12	1
CCn1nc(C)cc1C(=O)N1CCCC(C(=O)c2ccccc2SC)C1 (configuration not stated)	/	-56	/	-21	-1
CCN1CCN(Cc2nc3c(c(=O)n(C)c(=O)n3C)n2Cc2cccc3ccccc23)CC1	0	1	92*	-3	0
CC(C)c1ccc(C(=O)NCCCN(C)C)cc1	0	3	-4	60*	-1
S=C(NCCN1CCOCC1)Nc1ccc(Cl)c(Cl)c1	-1	-25	55*	-6	6
COc1ccc(NC(=O)c2sc(=O)n(Cc3ccc4ccccc4c3)c2C)cc1OC	/	/	/	/	-1
CCc1ccc2nc(N(CCN(C)C)C(=O)c3ccc4ncsc4c3)sc2c1	/	-20	/	64*	2
CN(Cc1ccc(Cl)s1)C(=O)CCl	-2	0	84*	59*	4
O=C(CSc1nnc(-c2ccc(O)cc2)n1Cc1ccccc1)NNC(=O)c1ccc(Br)cc1	0	-4	-14	-9	2
CC1(C)C(CSc2nc3ccccc3[nH]2)C1(Cl)Cl (configuration not stated)	-2	0	74*	15	2
SMILES	Redox H2O2 prof	Hep lipid drop	Lmaj promast	T cruzi repl	MPTP block
O=S(=O)(c1ccc(OCC(O)CN2CCCCC2)cc1)N1CCOCC1 (configuration not stated)	0	-3	15	-5	-2
CC(Sc1nc2ccccc2n1C)C(=O)NC(c1ccccc1)c1ccccc1 (configuration not stated)	-1	-8	100*	-1	2
Cc1nnsc1C(=O)NC1CCCc2c1cnn2-c1ccccc1F (configuration not stated)	/	10	/	-2	4
COc1cccc(OCC(O)CN2CCN(C)CC2)c1 (configuration not stated)	/	-30	/	39	0
COc1cc2c3c(n(C)c(=O)c2cc1OC)-c1cc2c(cc1C3=O)OCO2	/	/	/	/	-2
CC(=O)c1ccc(S(=O)(=O)Oc2ccc(-c3ccc(C(=O)O)cc3)cc2)cc1	/	1	/	-13	-1
CC(=O)Oc1ccc2c(=O)c(Oc3ccccc3)coc2c1OC(C)=O	0	-32	-3	-18	2
CC(C)Cc1nc2oc3c(NCCCN4CCOCC4)ncnc3c2c2c1CCC2	3	/	58*	24	0
O=C1/C(=C/c2ccc(N3CCCC3)cc2)NC(=S)N1C1CC1	2	32	30	9	6
CCC(Sc1nc2ncccc2[nH]1)C(=O)NCCc1ccccc1 (configuration not stated)	/	1	/	-4	-1
Cc1ccc(-n2ncc3c2CCCC3NC(=O)c2ccoc2)cc1C (configuration not stated)	/	24	/	3	1
Cc1ccccc1NC(=O)N1CCCC(c2nc(-c3ccc(C(C)C)cc3)no2)C1 (configuration not stated)	3	/	85*	42	3
CC1CCc2c(sc3nc(CSc4n[nH]c(N)n4)[nH]c(=O)c23)C1 (configuration not stated)	0	1	-1	-1	-2
O=C(Nc1ccc(F)cc1)NC1(C(=O)NCc2ccc3c(c2)OCO3)CCCCC1	1	-6	91*	-3	8
CC(C)Cc1nc(N2CCN(C(=O)c3ccccc3)CC2)c(C#N)c2c1CCC2	1	/	40	40	7
O=C(Nc1cccc(NC(=O)c2ccc(Br)o2)c1)c1ccccc1	/	-7	/	5	0
Cc1ccc(-c2[nH]ncc2/C=N/n2c(COc3ccccc3C)nc3ccccc3c2=O)cc1	-1	-16	75*	20	5
CCN(CC)Cc1c(O)ccc2occ(C(=O)c3ccc(OC)cc3)c12	-2	-3	88*	23	0
O=C(N/N=C/c1ccc(F)cc1)c1sccc1OCc1ccc(F)cc1	1	/	88*	1	-2
COc1ccccc1N1CCN(C(CNS(=O)(=O)c2ccc(C)cc2)c2cccnc2)CC1 (configuration not stated)	0	-10	96*	47	2
O=C(NCc1ccccc1)C(c1ccccc1)N(Cc1ccc2c(c1)OCO2)C(=O)Cc1cccs1 (configuration not stated)	0	1	79*	26	0
Cn1c2ccccc2c2nnc(NN)nc21	/	-6	/	39	-1
C[C@@H](NC(=O)[C@@H]1CCCN1C(=O)[C@@H]1CCCN1C(=O)c1ccc(Cl)cc1)c1ccccc1	/	/	/	/	-2
CCOC(=O)N1CCC(N2C(=O)c3ccccc3C2Nc2cc(C(=O)OC)cc(C(=O)OC)c2)CC1 (configuration not stated)	-2	/	62*	-3	-1
Cc1cc(=O)[nH]c(N/N=C/C(C)c2ccccc2)n1 (configuration not stated)	/	-3	/	15	2
Cc1cc2nc(-c3ccco3)c(Cc3ccccc3C(F)(F)F)n2c(C)c1Br	/	/	/	/	-2
COc1cc(CNCc2ccccn2)ccc1OCc1cccc(Cl)c1	-4	/	99*	2	-1
